Results taken from ChEMBL document CHEMBL6134796, “Development and Evaluation of Indole-Based Phospholipase D Inhibitors for Lung Cancer Immunotherapy” (J Med Chem, 2025).
Calls of active or inactive are those of the source. The rule behind the calls is not given here.

Experiments:
HCC44 = test: Cytotoxicity against human HCC44 cells assessed as inhibition of cell growth incubated for 48 hrs by WST-1 assay; format: functional, cell-based; conditions: HCC44, 48 h
How it was run: (§1)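 WST-1 viability assay. Cells seeded at 5 × 10^3 per well and incubated 24 h at 37 °C, then exposed to drug for 48 h. Absorbance read at 450 nm, in triplicate. IC50 taken as the concentration giving 50% growth inhibition versus control.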

[1] = biological target: T1, Phospholipase D1 (Mus musculus) (UniProt Q9Z280); test: In vivo inhibition of PLD1 in male C57BL/6 mouse allografted with mouse Lewis lung carcinoma cell line assessed as increase in CD4+ cell population at 10 mg/kg, po by immunofluorescence analysis; format: functional, organism-based
T1 sequence (whole entry): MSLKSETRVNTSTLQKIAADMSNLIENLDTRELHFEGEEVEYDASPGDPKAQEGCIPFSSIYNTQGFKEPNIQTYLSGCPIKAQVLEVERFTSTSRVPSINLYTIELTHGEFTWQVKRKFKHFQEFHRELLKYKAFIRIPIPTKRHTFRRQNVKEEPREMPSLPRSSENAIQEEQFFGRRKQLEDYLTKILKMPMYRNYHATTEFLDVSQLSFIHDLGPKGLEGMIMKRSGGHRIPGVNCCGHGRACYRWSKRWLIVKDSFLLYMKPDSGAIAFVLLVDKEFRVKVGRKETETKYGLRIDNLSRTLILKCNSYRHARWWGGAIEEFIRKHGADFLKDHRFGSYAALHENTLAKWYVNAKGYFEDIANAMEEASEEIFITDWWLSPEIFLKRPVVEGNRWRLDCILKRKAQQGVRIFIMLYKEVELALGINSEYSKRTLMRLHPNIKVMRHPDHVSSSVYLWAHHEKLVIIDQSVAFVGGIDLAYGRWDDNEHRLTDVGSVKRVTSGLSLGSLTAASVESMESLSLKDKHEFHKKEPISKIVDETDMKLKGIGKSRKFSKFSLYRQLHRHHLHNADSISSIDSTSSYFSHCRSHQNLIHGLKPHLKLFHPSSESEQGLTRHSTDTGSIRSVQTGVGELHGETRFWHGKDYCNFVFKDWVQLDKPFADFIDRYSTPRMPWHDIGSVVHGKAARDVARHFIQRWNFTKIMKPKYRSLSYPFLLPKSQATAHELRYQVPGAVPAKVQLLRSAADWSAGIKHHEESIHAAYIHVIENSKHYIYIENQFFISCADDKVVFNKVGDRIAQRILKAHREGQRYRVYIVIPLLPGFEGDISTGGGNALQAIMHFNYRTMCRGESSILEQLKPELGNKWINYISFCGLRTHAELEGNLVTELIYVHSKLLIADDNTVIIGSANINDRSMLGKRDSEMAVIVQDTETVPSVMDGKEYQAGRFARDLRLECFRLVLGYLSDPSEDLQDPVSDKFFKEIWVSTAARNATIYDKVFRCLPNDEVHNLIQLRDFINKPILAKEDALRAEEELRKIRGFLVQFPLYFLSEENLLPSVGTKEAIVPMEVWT
How it was run: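 Same LLC syngeneic C57BL/6 model, 10 mg/kg PO every other day for 3 weeks. Tumor tissues were stained by immunofluorescence for CD80+ and CD163+ cells, CD8+ T cells, and CD4+/IL-17+ and Treg populations. Nuclei were counterstained with 1 μM Hoechst 33342 and imaged by confocal microscopy.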

[2] = biological target: T2, Phospholipase D1 (Homo sapiens) (UniProt Q13393); test: Binding affinity to PLD1 in human A549 cells assessed as protection against pronase E-mediated proteolysis at 2 to 20 uM incubated for 1 hr by DARTS assay; format: cell-based; conditions: dose 2-20 µM
T2 sequence (whole entry): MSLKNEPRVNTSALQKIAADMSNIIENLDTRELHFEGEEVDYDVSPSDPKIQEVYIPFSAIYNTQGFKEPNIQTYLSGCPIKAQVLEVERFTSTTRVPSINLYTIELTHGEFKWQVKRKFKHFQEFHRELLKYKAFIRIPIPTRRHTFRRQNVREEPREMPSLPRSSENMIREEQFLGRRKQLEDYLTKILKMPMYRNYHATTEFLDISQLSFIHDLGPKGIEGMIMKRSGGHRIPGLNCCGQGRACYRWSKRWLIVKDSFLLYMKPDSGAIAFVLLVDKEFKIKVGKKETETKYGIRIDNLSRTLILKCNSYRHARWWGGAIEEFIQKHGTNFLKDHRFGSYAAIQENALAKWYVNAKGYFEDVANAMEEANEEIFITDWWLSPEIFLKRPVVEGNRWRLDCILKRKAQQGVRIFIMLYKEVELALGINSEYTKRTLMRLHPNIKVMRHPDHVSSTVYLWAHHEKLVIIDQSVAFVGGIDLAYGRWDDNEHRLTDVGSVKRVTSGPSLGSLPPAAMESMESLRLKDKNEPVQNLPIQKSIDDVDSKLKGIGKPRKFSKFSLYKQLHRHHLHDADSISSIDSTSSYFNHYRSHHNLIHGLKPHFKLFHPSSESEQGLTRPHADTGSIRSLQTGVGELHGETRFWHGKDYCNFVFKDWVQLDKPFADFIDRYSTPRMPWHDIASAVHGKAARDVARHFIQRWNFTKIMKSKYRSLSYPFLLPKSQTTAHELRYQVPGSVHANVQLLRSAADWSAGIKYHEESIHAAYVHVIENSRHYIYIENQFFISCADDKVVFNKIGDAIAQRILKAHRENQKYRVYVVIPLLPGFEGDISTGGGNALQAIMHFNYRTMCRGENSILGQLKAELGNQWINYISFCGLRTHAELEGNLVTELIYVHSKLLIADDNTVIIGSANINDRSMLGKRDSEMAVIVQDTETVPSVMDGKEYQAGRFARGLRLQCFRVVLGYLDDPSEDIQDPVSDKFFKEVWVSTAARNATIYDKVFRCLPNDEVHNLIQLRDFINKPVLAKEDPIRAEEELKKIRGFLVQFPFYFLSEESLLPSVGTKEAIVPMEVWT
How it was run: (§2)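 A549 lysates made in buffer with protease and phosphatase inhibitors. Lysates were incubated with compound for 1 h at room temperature, then digested with Pronase for 10 min at RT. Digestion was quenched in SDS loading buffer by boiling 5 min. PLD1 and β-tubulin were detected by immunoblot.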

[3] = biological target: T2, Phospholipase D1 (Homo sapiens); test: Inhibition of wild type PLD1 (unknown origin) overexpressed in human A549 cells; format: cell-based
How it was run: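 A549 cells transfected with wild-type PLD1, labeled with [3H] myristic acid; PLD activity as [3H] phosphatidylbutanol formed by transphosphatidylation with 1-butanol, expressed as percent of total lipid cpm in PtdBut; alternatively, cells treated 1 h and read by Amplex Red kit (ex 540/em 590 nm); at least three independent experiments.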

A549 = test: Cytotoxicity against human A549 cells assessed as increase in cell death rate by WST-1 assay; format: functional, cell-based; conditions: time 2-48 hrs
[4] = Cytotoxicity against human HCC15 cells assessed as inhibition of cell growth incubated for 48 hrs by WST-1 assay; format: functional, cell-based; conditions: HCC15, 48 h; how it was run: as §1
[5] = biological target: Tubulin beta (Homo sapiens) (UniProt P68371+Q9H4B7+Q13509+P04350+Q3ZCM7+P07437+Q13885+Q9BVA1+Q9BUF5+A6NNZ2); test: Binding affinity to beta-tubulin in human A549 cells assessed as protection against pronase E-mediated proteolysis at 2 to 20 uM incubated for 1 hr by DARTS assay; format: cell-based; conditions: dose 2-20 µM; how it was run: as §2

O=C(CCc1c[nH]c2ccccc12)Nc1cc(C(F)(F)F)cc(C(F)(F)F)c1
IC50 (HCC44): 22.3 µM
inhibition [1]: Active
Activity [2]: Active
inhibition [3]: Active
Activity (A549): Time-dependent-effect
IC50 [4]: 21.4 µM
Activity [5]: inactive
